# Experimental data: ChEMBL document CHEMBL1926593, “Studies on the synthesis and antibacterial activity of 3,6-disubstituted 1,2,4-triazolo[3,4-b]1,3,4-thiadiazoles” (2012)
# The source made the active and inactive calls. The rule behind the calls is not given here.
# Experiments:
# Staphylococcus aureus [1] = assay: Ratio of MBC to MIC for methicillin-resistant Staphylococcus aureus ATCC 14001; assay type: functional
# Summary of the method: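 Broth microdilution following CLSI recommendations. MIC was the lowest concentration with no visible growth. MBC was the lowest concentration giving a >99.9% reduction in CFU relative to the initial inoculum. The ratio was taken from these two values.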
# [2] = system: Staphylococcus epidermidis; assay: Antibacterial activity against drug-sensitive Staphylococcus epidermidis ATCC 12228 by broth microdilution method; assay type: functional
# Summary of the method: (§1)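 Broth microdilution per CLSI recommendation. MIC is the lowest concentration with no visible growth. MBC is the lowest concentration giving >99.9% reduction in CFU of the initial inoculum. Ampicillin, cefuroxime and vancomycin served as reference agents.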
# Bacillus cereus [3] = assay: Antibacterial activity against drug-sensitive Bacillus cereus ATCC 10876 by broth microdilution method; assay type: functional; summary of the method: as §1
# Staphylococcus aureus [4] = assay: Antibacterial activity against methicillin-resistant Staphylococcus aureus ATCC 14001 by broth microdilution method; assay type: functional
# Summary of the method: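 Broth microdilution following CLSI recommendations. MIC was read as the lowest concentration giving no visible growth. Ampicillin, cefuroxime and vancomycin were the reference antibacterials.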
# Staphylococcus aureus [5] = assay: Antibacterial activity against drug-sensitive Staphylococcus aureus ATCC 6538 by broth microdilution method; assay type: functional; summary of the method: as §1
# Staphylococcus aureus [6] = assay: Antibacterial activity against drug-sensitive Staphylococcus aureus ATCC 25923 by broth microdilution method; assay type: functional; summary of the method: as §1
# Bacillus subtilis [7] = assay: Antibacterial activity against drug-sensitive Bacillus subtilis ATCC 6633 by broth microdilution method; assay type: functional; summary of the method: as §1
# Micrococcus luteus = assay: Antibacterial activity against drug-sensitive Micrococcus luteus ATCC 10240 by broth microdilution method; assay type: functional; summary of the method: as §1
# Bacillus subtilis [8] = assay: Ratio of ampicillin MIC to compound MIC for drug-sensitive Bacillus subtilis ATCC 6633 by broth microdilution method; assay type: functional
# Bacillus cereus [9] = assay: Ratio of ampicillin MIC to compound MIC for drug-sensitive Bacillus cereus ATCC 10876 by broth microdilution method; assay type: functional
# Bacillus cereus [10] = assay: Ratio of cefuroxime MIC to compound MIC for drug-sensitive Bacillus cereus ATCC 10876 by broth microdilution method; assay type: functional
# Pseudomonas aeruginosa = assay: Antibacterial activity against drug-sensitive Pseudomonas aeruginosa ATCC 9027 by broth microdilution method; assay type: functional, organism-based; summary of the method: as §1
# Escherichia coli = assay: Antibacterial activity against drug-sensitive Escherichia coli ATCC 25922 by broth microdilution method; assay type: functional, organism-based; summary of the method: as §1
# Proteus mirabilis = assay: Antibacterial activity against drug-sensitive Proteus mirabilis ATCC 12453 by broth microdilution method; assay type: functional, organism-based; summary of the method: as §1
# Klebsiella pneumoniae = assay: Antibacterial activity against drug-sensitive Klebsiella pneumoniae ATCC 13883 by broth microdilution method; assay type: functional, organism-based; summary of the method: as §1
SMILES,Ratio (Staphylococcus aureus [1]),MBC [2],MIC [2],MBC (Bacillus cereus [3]),MIC (Bacillus cereus [3]),MBC (Staphylococcus aureus [4]),MIC (Staphylococcus aureus [4]),MBC (Staphylococcus aureus [5]),MIC (Staphylococcus aureus [5]),MBC (Staphylococcus aureus [6]),MIC (Staphylococcus aureus [6]),MBC (Bacillus subtilis [7]),MIC (Bacillus subtilis [7]),MBC (Micrococcus luteus),MIC (Micrococcus luteus),Ratio (Bacillus cereus [9]),Activity (Pseudomonas aeruginosa),Activity (Escherichia coli),Activity (Proteus mirabilis),Activity (Klebsiella pneumoniae),other results
CN[C@H](CC(C)C)C(=O)N[C@H]1C(=O)N[C@@H](CC(N)=O)C(=O)N[C@H]2C(=O)N[C@H]3C(=O)N[C@H](C(=O)N[C@H](C(=O)O)c4cc(O)cc(O)c4-c4cc3ccc4O)[C@H](O)c3ccc(c(Cl)c3)Oc3cc2cc(c3O[C@@H]2O[C@H](CO)[C@@H](O)[C@H](O)[C@H]2O[C@H]2C[C@](C)(N)[C@H](O)[C@H](C)O2)Oc2ccc(cc2Cl)[C@H]1O [VANCOMYCIN],4,1.95 µg/mL,0.98 µg/mL,31.2 µg/mL,0.98 µg/mL,3.91 µg/mL,0.98 µg/mL,1.95 µg/mL,0.49 µg/mL,7.81 µg/mL,0.98 µg/mL,0.49 µg/mL,0.25 µg/mL,0.49 µg/mL,0.25 µg/mL,,,,,,
Clc1ccc(Nc2nn3c(-c4ccccc4Cl)nnc3s2)cc1,32,15.6 µg/mL,3.91 µg/mL,3.91 µg/mL,3.91 µg/mL,62.5 µg/mL,1.95 µg/mL,15.6 µg/mL,15.6 µg/mL,31.2 µg/mL,15.6 µg/mL,15.6 µg/mL,3.91 µg/mL,15.6 µg/mL,7.81 µg/mL,16,inactive,inactive,inactive,inactive,Ratio (Bacillus subtilis [8]): 4; Ratio (Bacillus cereus [10]): 8
Clc1ccc(Nc2nn3c(-c4cccc(Cl)c4)nnc3s2)cc1,64,3.91 µg/mL,0.98 µg/mL,15.6 µg/mL,7.81 µg/mL,62.5 µg/mL,0.98 µg/mL,31.2 µg/mL,0.49 µg/mL,31.2 µg/mL,1.95 µg/mL,1.95 µg/mL,1.95 µg/mL,3.91 µg/mL,3.91 µg/mL,8,inactive,inactive,inactive,inactive,Ratio (Bacillus subtilis [8]): 8; Ratio (Bacillus cereus [10]): 4
Clc1ccc(Nc2nn3c(-c4ccc(Cl)cc4)nnc3s2)cc1,8,15.6 µg/mL,3.91 µg/mL,31.2 µg/mL,7.81 µg/mL,62.5 µg/mL,7.81 µg/mL,62.5 µg/mL,0.98 µg/mL,62.5 µg/mL,3.91 µg/mL,7.81 µg/mL,3.91 µg/mL,31.2 µg/mL,15.6 µg/mL,8,inactive,inactive,inactive,inactive,Ratio (Bacillus subtilis [8]): 4
CC1(C)S[C@@H]2[C@H](NC(=O)[C@H](N)c3ccccc3)C(=O)N2[C@H]1C(=O)O [AMPICILLIN],,,,,62.5 µg/mL,,,,,,,,,,,,,,,,
Clc1cccc(-c2nnc3sc(Nc4ccc(Br)cc4)nn23)c1,128,3.91 µg/mL,0.98 µg/mL,31.2 µg/mL,15.6 µg/mL,125 µg/mL,0.98 µg/mL,31.2 µg/mL,0.49 µg/mL,31.2 µg/mL,0.98 µg/mL,1.95 µg/mL,1.95 µg/mL,3.91 µg/mL,3.91 µg/mL,4,inactive,inactive,inactive,inactive,Ratio (Bacillus cereus [10]): 2
